Source: publication PMC5217177 (Journal of natural products, 2016)
“Also recorded” adds a separate entry of the source.

Legend:
[1] = tested on: Bacillus subtilis ATCC 6633; test: MIC determination, broth dilution in 96-well plates; format: cell-based; settings: LB medium, 28–37 °C, 16–48 h, OD600 read-out, max conc ~10 μg/mL
How it was run: (§1)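 Starter cultures were grown 16 h at 37 °C and 250 rpm, then diluted in medium to OD600 ~0.1. Test compound was serially diluted in DMSO, with DMSO alone as the negative control. Positive controls were kanamycin for the bacteria and amphotericin B for the yeast. Plates were shaken at 160 rpm during incubation. OD600 was normalized to vehicle wells, and the lowest inhibitory concentration was taken as the MIC.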

[2] = tested on: Salmonella enterica ATCC 10708; test: as above; format: cell-based; settings: nutrient broth, 28–37 °C, 16–48 h, OD600 read-out, max conc ~10 μg/mL
How it was run: as §1

[3] = tested on: Escherichia coli ATCC 12435; test: as above; format: cell-based; settings: LB medium, 28–37 °C, 16–48 h, OD600 read-out, max conc ~10 μg/mL
How it was run: as §1

[4] = tested on: Saccharomyces cerevisiae ATCC 204508; test: as above; format: cell-based; settings: YAPD medium, 28–37 °C, 16–48 h, OD600 read-out, max conc ~10 μg/mL
How it was run: as §1

[5] = Stability under acidic conditions; format: physicochemical; settings: observed during HPLC purification with TFA; UV/Vis monitoring
Gram-positive strains = test: Antibacterial activity, comparisons across the tested strains; format: cell-based; settings: from MIC of Table 3
[6] = tested on: two human cancer cell lines; test: Cytotoxicity, comparison across PC3 and A549; format: cell-based; settings: PC3 and A549, 48 h
[7] = tested on: S. aureus and B. subtilis; settings: cited from earlier work

Substance	MIC, B. subtilis [1]	MIC, S. enterica [2]	MIC, E. coli [3]	MIC, S. cerevisae [4]	stability under acidic conditions [5]	fold more potent than actinomycin Y3 (antibacterial) (Gram-positive strains)	fold change in EC50 compared to actinomycin D (less potent) [6]	antibacterial activity based on zones of inhibition [7]
actinomycin Y4	>9.32 µg/mL	>9.32 µg/mL	>9.32 µg/mL	>9.32 µg/mL				
actinomycin Y6 [Compound 1]	0.59 µg/mL	>9.46 µg/mL	>9.46 µg/mL	9.46 µg/mL	not stable under acidic conditions; also recorded: unstable under acidic condition	≥ 9 fold	278–355 fold	
actinomycin Y5								modest antibacterial activity
actinomycin Y3	>9.33 µg/mL	>9.33 µg/mL	>9.33 µg/mL	>9.33 µg/mL				
